From ChEMBL document CHEMBL4513216, “Probing the Open Global Health Chemical Diversity Library for Multistage-Active Starting Points for Next-Generation Antimalarials” (ACS Infect Dis, 2020)

Test: Toxicity liver stage against HepG2, at 10uM
Type: cell-based
Design: test concentration 10 uM, cell line HepG2-A16-CD81EGFP
Conditions: human, HepG2-A16-CD81EGFP cells; read-out: INHIBITION
In short: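 Uninfected HepG2-A16-CD81EGFP cells, 3 × 10^3 per well, 1536-well, plated on prespotted compound at 10 μM final, parasite-free screening media added to match infected plates; puromycin 10 μM positive, DMSO 0.5% negative; run in parallel with 48 h PbLuc assay at 37 °C, 5% CO2; viability by CellTiter-Glo luminescence, normalized to controls.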

First: CN(C)c1nc2c(c(N3CCC(O)CC3)n1)CN(CC1CCOC1)CC2 (stereo not given)
Second: CC(C)N(C)Cc1cncc2c1CCN(C1CCOCC1)C2
The cytotoxicity at 10 µM of the first is lower: -0.473% for the first, 5.88% for the second.

First: O=C(c1cccnc1OCC(F)(F)F)N1CCCn2ncnc21
Second: O=C(c1nnn(-c2ccc(C(F)(F)F)cc2)n1)N1CC(O)C1
The cytotoxicity at 10 µM of the first is lower: -6.47% for the first, -4.63% for the second.

First: CCC(O)CN1CCN(C(=O)c2cc3ccccc3n2CC)CC1 (stereo not given)
Second: O=C(c1cc2ccccc2c(=O)[nH]1)N1CCN(CCO)CC1
The cytotoxicity at 10 µM of the first is lower: -0.579% for the first, 4.96% for the second.

First: COc1cc(CNC(=O)Nc2nncs2)ccc1O
Second: Cc1ccc(C)c(CC(=O)Nc2cccc(C(=O)N(C)C)n2)c1
The cytotoxicity at 10 µM of the first is higher: -6.29% for the first, -6.56% for the second.

Going from `Cc1ccc(CNC(c2ccc(F)cc2)c2nccn2C)o1` (stereo not given) to `Cc1ccc(CCNc2nc(-c3ccncc3)nc3c2CCNCC3)o1`, the cytotoxicity at 10 µM falls from 0.841% to -132%.

First: Cc1ccc(NC2CCN(C(=O)CCc3ccsc3)CC2)nn1
Second: COCC1c2c(cnn2CC2CC2)CCN1Cc1ccsc1 (stereo not given)
The cytotoxicity at 10 µM of the first is lower: 4.3% for the first, 6.75% for the second.

Going from `Cc1cccc(C(=O)Nc2c(C(=O)N(C)C)nn(C)c2C)c1` to `Cc1nn(C(C)C)c(C)c1NC(=O)c1cccnc1`, the cytotoxicity at 10 µM falls from 7.58% to -1.57%.

Going from `Cc1cc(CN(C)C(=O)NCc2ccccn2)no1` to `CC(C)CCN1CCc2c(C(=O)N(C)Cc3ccccn3)nn(C)c2C1`, the cytotoxicity at 10 µM falls from 1.62% to -0.449%.

First: O=C(COCC1CC1)N1CCN(C(=O)Cc2ccccn2)CC1
Second: NCC(=O)N1CCC2(CC1)CN(C(=O)Cc1ccc(Cl)cc1)CCO2
The cytotoxicity at 10 µM of the first is higher: 10.3% for the first, 5.56% for the second.

Going from `CN(Cc1ccccc1)C1(C(=O)NCC(N)=O)Cc2ccccc2C1` to `c1ccc(CN2CCC3(CC2)Nc2ccccc2CO3)cc1`, the cytotoxicity at 10 µM falls from 2.45% to -0.719%.

Going from `O=C1[C@H]2CN(Cc3ccc(F)cc3)C[C@H]2CN1c1ccsc1` to `O=C1O[C@@H]2CN(c3cnccn3)C[C@@H]2N1CCCc1ccc(F)cc1`, the cytotoxicity at 10 µM rises from -87.8% to -3.94%.

First: Cc1cc2[nH]c(=O)oc2cc1S(=O)(=O)N1CCC(N2CCCC2=O)CC1
Second: Cc1ccc([C@@H]2CN(S(=O)(=O)N3CCC(C)CC3)C[C@H]2N(C)C)cc1
The cytotoxicity at 10 µM of the first is higher: 1.54% for the first, -3.59% for the second.

Compared with `CCc1cc(N2CC(N3CCCCC3C)C2)n2nccc2n1` (stereo not given), `O=C(c1ccc2c(c1)OCCCO2)N1CCCC(n2ccnc2)C1` (stereo not given) is higher in cytotoxicity at 10 µM: -4.85% for the first, 0.893% for the second.

Going from `N#CC1(C(=O)N2CCOC(c3ccc(F)cc3)C2)CCCC1` (stereo not given) to `O=C1CCC(C(=O)N2CCOC(Cc3ccccc3Cl)C2)=NN1` (stereo not given), the cytotoxicity at 10 µM rises from -3.3% to -0.108%.

Compared with `Cc1ncncc1-c1ccnc(N(C)C)n1`, `CN(C)c1ncc2c(O)nc(C3CCNCC3)cc2n1` is higher in cytotoxicity at 10 µM: -8.3% for the first, 13.3% for the second.

Compared with `Cc1nn(C)c2nc(N(C)CC3CCN(CC(C)C)C3)sc12` (stereo not given), `Cn1cc(CNC2CCc3ncnn3C2)c(-c2cccnc2)n1` (stereo not given) is higher in cytotoxicity at 10 µM: -8.13% for the first, -5.92% for the second.

Compared with `CCc1nn(C)c2[nH]nc(NC(=O)c3cccnc3OC)c12`, `Cc1ccccc1Oc1ncccc1CNS(C)(=O)=O` is lower in cytotoxicity at 10 µM: -8.98% for the first, -22.1% for the second.

Going from `O=C(CS(=O)(=O)C1CCCC1)NC1CCc2nccn2C1` (stereo not given) to `Cc1occc1C(=O)N1C[C@@H]2CCCO[C@@H]2[C@H](NS(C)(=O)=O)C1`, the cytotoxicity at 10 µM falls from -17% to -95.3%.

First: Cc1oncc1NS(=O)(=O)c1c[nH]c2ncccc12
Second: COc1ccc(S(=O)(=O)NCCC(O)c2cccs2)c(C)c1 (stereo not given)
The cytotoxicity at 10 µM of the first is lower: -7.49% for the first, -1.13% for the second.

Going from `Cc1cc(CN(Cc2cccs2)CC2CCCO2)no1` (stereo not given) to `CCn1cc(NC(=O)CCc2ccc3c(c2)OCCCO3)cn1`, the cytotoxicity at 10 µM falls from 2.86% to -9.26%.

First: Cc1csc([C@@H]2C[C@H]3CN(c4ncc(F)cn4)C[C@H]3O2)n1
Second: CN1CCN(Cc2cccnc2)C2(CCN(c3ncccn3)C2)C1=O (stereo not given)
The cytotoxicity at 10 µM of the first is higher: 6.88% for the first, 1.31% for the second.

Going from `CCC(=O)N1CCN(c2ccc(C(=O)OC)cc2)CC1C` (stereo not given) to `Cc1[nH]ccc1C(=O)NCC1CC(=O)N(CCc2ccccc2)C1` (stereo not given), the cytotoxicity at 10 µM rises from -13.5% to -1.92%.

In the case of `CSCC(C)(O)CNc1cccc(F)c1C#N` (stereo not given), the cytotoxicity at 10 µM is reported as 0.462%.
